Experimental data reported in ChEMBL document CHEMBL1134236, “Anti-MRSA cephems. Part 1: C-3 substituted thiopyridinium derivatives” (Bioorg Med Chem Lett, 2001).

test system: Staphylococcus aureus; assay: Minimum inhibitory concentration against methicillin-resistant Staphylococcus aureus (MRSA) A27223 in the presence of 50% calf serum.; type: functional; details: not given
Outline: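 NCCLS broth MIC in Mueller-Hinton broth with 2% NaCl plus 50% calf serum. Inoculum about 5×10⁵ CFU/mL, incubated at 35 °C for 24 h. Read as the lowest concentration with no visible growth.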

With Cc1cc(SCC2=C(C(=O)O)N3C(=O)[C@@H](NC(=O)CSc4cc(Cl)ccc4Cl)[C@H]3SC2)cc(CCC(=O)O)[n+]1CCCN.O=C(O)C(F)(F)F.O=C([O-])C(F)(F)F as the compound, how does the MIC read?
Its MIC is 4 µg/mL.

test system: Enterococcus faecium; assay: Minimum inhibitory concentration against Enterococcus faecium A24885; type: functional; details: not given
Outline: (§1)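 Broth dilution MIC under standard NCCLS-recommended conditions. The MIC was read as the lowest drug concentration giving no visible growth. Where the line states it, 50% calf serum was added.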

For Cc1cc(SCC2=C(C(=O)O)N3C(=O)[C@@H](NC(=O)CSc4cc(Cl)ccc4Cl)[C@H]3SC2)cc(CCC(=O)O)[n+]1CCCN.O=C(O)C(F)(F)F.O=C([O-])C(F)(F)F, which MIC is on record?
The MIC was 2 µg/mL.

test system: Staphylococcus aureus; assay: Minimum inhibitory concentration against Staphylococcus aureus / Homo MR A27295; type: functional; details: not given
Outline: (§2)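 Broth MIC under NCCLS standard conditions in Mueller-Hinton broth plus 2% NaCl. Inoculum was about 5×10⁵ CFU/mL, incubated at 35 °C for 24 h. The endpoint was the lowest drug concentration inhibiting all visible growth. Where the line states it, 50% calf serum was added.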

How did the MIC turn out when Cc1cc(SCC2=C(C(=O)O)N3C(=O)[C@@H](NC(=O)CSc4cc(Cl)ccc4Cl)[C@H]3SC2)cc(CCC(=O)O)[n+]1CCCN.O=C(O)C(F)(F)F.O=C([O-])C(F)(F)F was run?
The MIC was 2 µg/mL.

test system: Staphylococcus epidermidis; assay: Minimum inhibitory concentration against Staphylococcus epidermidis / Imipenem A27368; type: functional; details: not given; outline: as §1

How did the MIC turn out when Cc1cc(SCC2=C(C(=O)O)N3C(=O)[C@@H](NC(=O)CSc4cc(Cl)ccc4Cl)[C@H]3SC2)cc(CCC(=O)O)[n+]1CCCN.O=C(O)C(F)(F)F.O=C([O-])C(F)(F)F was run?
Its MIC is 0.5 µg/mL.

test system: Staphylococcus aureus; assay: Minimum inhibitory concentration against Staphylococcus aureus / + 50% calf serum A27223; type: functional; details: not given; outline: as §2

For Cc1cc(SCC2=C(C(=O)O)N3C(=O)[C@@H](NC(=O)CSc4cc(Cl)ccc4Cl)[C@H]3SC2)cc(CCC(=O)O)[n+]1CCCN.O=C(O)C(F)(F)F.O=C([O-])C(F)(F)F, which MIC is on record?
The MIC was 4 µg/mL.

test system: Staphylococcus aureus; assay: Minimum inhibitory concentration against Staphylococcus aureus / Homo MR A27621; type: functional; details: not given; outline: as §2

Cc1cc(SCC2=C(C(=O)O)N3C(=O)[C@@H](NC(=O)CSc4cc(Cl)ccc4Cl)[C@H]3SC2)cc(CCC(=O)O)[n+]1CCCN.O=C(O)C(F)(F)F.O=C([O-])C(F)(F)F was tested. Which MIC did it give?
The MIC was 1 µg/mL.

test system: Staphylococcus aureus; assay: Minimum inhibitory concentration against Staphylococcus aureus A9606 with 50% calf serum; type: functional; details: not given; outline: as §1

Which MIC does the source give for Cc1cc(SCC2=C(C(=O)O)N3C(=O)[C@@H](NC(=O)CSc4cc(Cl)ccc4Cl)[C@H]3SC2)cc(CCC(=O)O)[n+]1CCCN.O=C(O)C(F)(F)F.O=C([O-])C(F)(F)F here?
The MIC was 0.25 µg/mL.

test system: Staphylococcus aureus; assay: Minimum inhibitory concentration against Staphylococcus aureus / Hetero MR A27217; type: functional; details: not given; outline: as §2

Which MIC does the source give for Cc1cc(SCC2=C(C(=O)O)N3C(=O)[C@@H](NC(=O)CSc4cc(Cl)ccc4Cl)[C@H]3SC2)cc(CCC(=O)O)[n+]1CCCN.O=C(O)C(F)(F)F.O=C([O-])C(F)(F)F here?
The MIC was 0.5 µg/mL.

test system: Staphylococcus aureus; assay: Minimum inhibitory concentration against Staphylococcus aureus / Pen.+ A9606; type: functional; details: not given; outline: as §1

With Cc1cc(SCC2=C(C(=O)O)N3C(=O)[C@@H](NC(=O)CSc4cc(Cl)ccc4Cl)[C@H]3SC2)cc(CCC(=O)O)[n+]1CCCN.O=C(O)C(F)(F)F.O=C([O-])C(F)(F)F as the compound, how does the MIC read?
The MIC was 0.125 µg/mL.

test system: Streptococcus pneumoniae; assay: Minimum inhibitory concentration against penicillin resistant Streptococcus pneumoniae A28272; type: functional; details: not given

With Cc1cc(SCC2=C(C(=O)O)N3C(=O)[C@@H](NC(=O)CSc4cc(Cl)ccc4Cl)[C@H]3SC2)cc(CCC(=O)O)[n+]1CCCN.O=C(O)C(F)(F)F.O=C([O-])C(F)(F)F as the compound, how does the MIC read?
The MIC was 0.25 µg/mL.

test system: Staphylococcus aureus; assay: Minimum inhibitory concentration against methicillin-resistant Staphylococcus aureus (MRSA) A27223; type: functional; details: Staphylococcus aureus; read-out: MIC
Outline: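 Broth microdilution per NCCLS in Mueller-Hinton broth with 2% NaCl. Inoculum about 5×10⁵ CFU/mL, incubated at 35 °C for 24 h. MIC is the lowest drug concentration that inhibits all visible growth.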

Which MIC does the source give for Cc1cc(SCC2=C(C(=O)O)N3C(=O)[C@@H](NC(=O)CSc4cc(Cl)ccc4Cl)[C@H]3SC2)cc(CCC(=O)O)[n+]1CCCN.O=C(O)C(F)(F)F.O=C([O-])C(F)(F)F here?
The MIC was 1 µg/mL.

test system: Staphylococcus haemolyticus; assay: Minimum inhibitory concentration against Staphylococcus haemolyticus A21638; type: functional; details: not given; outline: as §1

Cc1cc(SCC2=C(C(=O)O)N3C(=O)[C@@H](NC(=O)CSc4cc(Cl)ccc4Cl)[C@H]3SC2)cc(CCC(=O)O)[n+]1CCCN.O=C(O)C(F)(F)F.O=C([O-])C(F)(F)F was tested. Which MIC did it give?
Its MIC is 0.125 µg/mL.

test system: Staphylococcus epidermidis; assay: Minimum inhibitory concentration against Staphylococcus epidermidis A24548; type: functional; details: not given; outline: as §1

For Cc1cc(SCC2=C(C(=O)O)N3C(=O)[C@@H](NC(=O)CSc4cc(Cl)ccc4Cl)[C@H]3SC2)cc(CCC(=O)O)[n+]1CCCN.O=C(O)C(F)(F)F.O=C([O-])C(F)(F)F, which MIC is on record?
The MIC was 0.03 µg/mL.

test system: Staphylococcus aureus; assay: Minimum inhibitory concentration against Staphylococcus aureus / Homo MR A27226; type: functional; details: not given; outline: as §2

Which MIC does the source give for Cc1cc(SCC2=C(C(=O)O)N3C(=O)[C@@H](NC(=O)CSc4cc(Cl)ccc4Cl)[C@H]3SC2)cc(CCC(=O)O)[n+]1CCCN.O=C(O)C(F)(F)F.O=C([O-])C(F)(F)F here?
The MIC was 0.5 µg/mL.

test system: Staphylococcus aureus; assay: Minimum inhibitory concentration against Staphylococcus aureus A27218 with 50% calf serum; type: functional; details: not given; outline: as §2

Cc1cc(SCC2=C(C(=O)O)N3C(=O)[C@@H](NC(=O)CSc4cc(Cl)ccc4Cl)[C@H]3SC2)cc(CCC(=O)O)[n+]1CCCN.O=C(O)C(F)(F)F.O=C([O-])C(F)(F)F was tested. Which MIC did it give?
Its MIC is 1 µg/mL.

test system: Staphylococcus aureus; assay: Minimum inhibitory concentration against Staphylococcus aureus / Hetero MR A27218; type: functional; details: not given; outline: as §2

Cc1cc(SCC2=C(C(=O)O)N3C(=O)[C@@H](NC(=O)CSc4cc(Cl)ccc4Cl)[C@H]3SC2)cc(CCC(=O)O)[n+]1CCCN.O=C(O)C(F)(F)F.O=C([O-])C(F)(F)F was tested. Which MIC did it give?
Its MIC is 0.5 µg/mL.

test system: Enterococcus faecium; assay: Minimum inhibitory concentration against Enterococcus faecium Amp. R. Vanco. S A28156; type: functional; details: not given; outline: as §1

With Cc1cc(SCC2=C(C(=O)O)N3C(=O)[C@@H](NC(=O)CSc4cc(Cl)ccc4Cl)[C@H]3SC2)cc(CCC(=O)O)[n+]1CCCN.O=C(O)C(F)(F)F.O=C([O-])C(F)(F)F as the compound, how does the MIC read?
The MIC was 64 µg/mL.

test system: Staphylococcus epidermidis; assay: Minimum inhibitory concentration against Staphylococcus epidermidis / MR A25783; type: functional; details: not given; outline: as §1

Cc1cc(SCC2=C(C(=O)O)N3C(=O)[C@@H](NC(=O)CSc4cc(Cl)ccc4Cl)[C@H]3SC2)cc(CCC(=O)O)[n+]1CCCN.O=C(O)C(F)(F)F.O=C([O-])C(F)(F)F was tested. Which MIC did it give?
Its MIC is 0.25 µg/mL.

test system: Staphylococcus aureus; assay: Minimum inhibitory concentration against Staphylococcus aureus / Pen.- A9497; type: functional; details: not given; outline: as §1

Cc1cc(SCC2=C(C(=O)O)N3C(=O)[C@@H](NC(=O)CSc4cc(Cl)ccc4Cl)[C@H]3SC2)cc(CCC(=O)O)[n+]1CCCN.O=C(O)C(F)(F)F.O=C([O-])C(F)(F)F was tested. Which MIC did it give?
Its MIC is 0.007 µg/mL.

test system: Staphylococcus aureus; assay: Minimum inhibitory concentration against Staphylococcus aureus A20241 /MS/Pen.; type: functional; details: not given; outline: as §1

With Cc1cc(SCC2=C(C(=O)O)N3C(=O)[C@@H](NC(=O)CSc4cc(Cl)ccc4Cl)[C@H]3SC2)cc(CCC(=O)O)[n+]1CCCN.O=C(O)C(F)(F)F.O=C([O-])C(F)(F)F as the compound, how does the MIC read?
Its MIC is 0.25 µg/mL.

test system: Enterococcus faecalis; assay: Minimum inhibitory concentration against Enterococcus faecalis A20688; type: functional; details: not given; outline: as §1

How did the MIC turn out when Cc1cc(SCC2=C(C(=O)O)N3C(=O)[C@@H](NC(=O)CSc4cc(Cl)ccc4Cl)[C@H]3SC2)cc(CCC(=O)O)[n+]1CCCN.O=C(O)C(F)(F)F.O=C([O-])C(F)(F)F was run?
The MIC was 0.5 µg/mL.

test system: Streptococcus pneumoniae; assay: Minimum inhibitory concentration against Streptococcus pneumoniae / Pen.I A27881; type: functional; details: not given; outline: as §1

How did the MIC turn out when Cc1cc(SCC2=C(C(=O)O)N3C(=O)[C@@H](NC(=O)CSc4cc(Cl)ccc4Cl)[C@H]3SC2)cc(CCC(=O)O)[n+]1CCCN.O=C(O)C(F)(F)F.O=C([O-])C(F)(F)F was run?
Its MIC is 0.06 µg/mL.

test system: Staphylococcus aureus; assay: Dose required for protective activity against methicillin-resistant Staphylococcus aureus (MRSA) A27223 in mouse following i.m. administration.; details: im, read-out: PD50

For Cc1cc(SCC2=C(C(=O)O)N3C(=O)[C@@H](NC(=O)CSc4cc(Cl)ccc4Cl)[C@H]3SC2)cc(CCC(=O)O)[n+]1CCCN.O=C(O)C(F)(F)F.O=C([O-])C(F)(F)F, which ED50 is on record?
Its ED50 is 2.5 mg/kg.

test system: Enterococcus faecalis; assay: Minimum inhibitory concentration against Enterococcus faecalis A20688 with 50% calf serum; type: functional; details: not given; outline: as §1

For Cc1cc(SCC2=C(C(=O)O)N3C(=O)[C@@H](NC(=O)CSc4cc(Cl)ccc4Cl)[C@H]3SC2)cc(CCC(=O)O)[n+]1CCCN.O=C(O)C(F)(F)F.O=C([O-])C(F)(F)F, which MIC is on record?
Its MIC is 4 µg/mL.

test system: Staphylococcus aureus; assay: Minimum inhibitory concentration against Staphylococcus aureus / Homo MR A27223; type: functional; details: not given; outline: as §2

For Cc1cc(SCC2=C(C(=O)O)N3C(=O)[C@@H](NC(=O)CSc4cc(Cl)ccc4Cl)[C@H]3SC2)cc(CCC(=O)O)[n+]1CCCN.O=C(O)C(F)(F)F.O=C([O-])C(F)(F)F, which MIC is on record?
Its MIC is 1 µg/mL.

test system: Staphylococcus aureus; assay: Minimum inhibitory concentration against Staphylococcus aureus / MR. P- A27225; type: functional; details: not given; outline: as §2

Which MIC does the source give for Cc1cc(SCC2=C(C(=O)O)N3C(=O)[C@@H](NC(=O)CSc4cc(Cl)ccc4Cl)[C@H]3SC2)cc(CCC(=O)O)[n+]1CCCN.O=C(O)C(F)(F)F.O=C([O-])C(F)(F)F here?
The MIC was 0.5 µg/mL.

test system: Staphylococcus haemolyticus; assay: Minimum inhibitory concentration against Staphylococcus haemolyticus / Homo MR A27229; type: functional; details: not given; outline: as §1

For Cc1cc(SCC2=C(C(=O)O)N3C(=O)[C@@H](NC(=O)CSc4cc(Cl)ccc4Cl)[C@H]3SC2)cc(CCC(=O)O)[n+]1CCCN.O=C(O)C(F)(F)F.O=C([O-])C(F)(F)F, which MIC is on record?
The MIC was 2 µg/mL.

test system: Streptococcus pyogenes; assay: Minimum inhibitory concentration against Streptococcus pyogenes Todd Hewitt A9604; type: functional; details: not given; outline: as §1

With Cc1cc(SCC2=C(C(=O)O)N3C(=O)[C@@H](NC(=O)CSc4cc(Cl)ccc4Cl)[C@H]3SC2)cc(CCC(=O)O)[n+]1CCCN.O=C(O)C(F)(F)F.O=C([O-])C(F)(F)F as the compound, how does the MIC read?
Its MIC is 0.0005 µg/mL.
